# From PubChem
# WT yeast gro inh: growth inhibition of WT yeast, mitochondrial fusion screen. 2.1% of 190,000 active. mitochondrial fusion phenotypic screen, WT strain. inhibition, % at 10 µM; in the data active = inhibition above about 58%; tested in S. cerevisiae
# Beta cell apopt: beta cell apoptosis inhibition; INS-1E cytokine-induced death, ATP luminescence, 48 h; percent of positive-control rescue, neutral wells zero; AID 435005; protection from apoptosis, % (no concentration beside the values); 0.8% of 300,000 active;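 active = Every replicate reaches about 75%, or at least half do and their mean reaches it too, limit read from the data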;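 note: 0% = cytokine-treated negative control wells and 100% = positive control rescue; higher means more ATP so stronger rescue from cytokine killing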
# T cruzi repl: blocks replication of Trypanosoma cruzi; T. cruzi beta-gal in NIH3T3, luminescence, 90 h; inhibition, % (concentration not given with the values); 1.4% of 300,000 active;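 active = mean inhibition across valid replicates above about 55%, limit read from the data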;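 note: signal also drops with host cell toxicity which is not excluded here; 0% = plate median of DMSO wells and 100% = zero luminescence signal; higher percent means less beta-gal luminescence so fewer parasites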
#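 compound dosing = single 50 nL compound addition per well in DMSO | material = NIH/3T3 host cells with β-galactosidase reporter T. cruzi | input = 5,000 host fibroblasts per well | timing = ≥90 h infection period, 3 h prior cell attachment | read-out basis = percent inhibition of parasite-derived β-gal signal | detection = GalScreen β-gal luminescence, detergent lysis, 60 min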
# SUMO Mot1 rescue: SUMOylation pathway inhibition by Mot1-301 growth rescue; S. cerevisiae Mot1-301 growth rescue, ATP luminescence, 38.5C; percent above DMSO median, 100 means doubled; growth rescue, % at 18.8 µM; 1% of 320,000 active;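 active = every valid replicate shows activation above 250% relative to neutral control wells; inactive = the rest, any valid replicate at or below 250%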;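 note: OY570 slx delta 5 strain wells were the positive control but not used for scaling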
# Efflux pump mplx: antifungal efflux pump inhibition, Nile Red retention. S. cerevisiae Candida pump triplex. inhibition, % at 10 µM. 0.44% of 330,000 active;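 active = plate passing quality check with inhibition over a set limit, or well fluorescence over plate mean plus 4 SD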;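 note: Nile Red retained in pooled yeast measured as flow cytometry median fluorescence; 0% = buffer negative control and 100% = Enniatin B positive control; higher means more Nile Red kept so more efflux inhibition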
# CSC inhib: blocks cancer stem cells | cancer stem cell-like cells viability, luminescence | inhibition, % at 7.5 µM | AID 2717 | 1.1% of 300,000 active; in the data active = inhibition above about 75%; tested in HMLE shEcad cells
# Yeast Mot1 SUMO: inhibits SUMO pathway, affecting Mot1-301 yeast growth. growth activity, percent, % at 42 µM. shares compounds with SUMO Mot1 rescue. 2,300 tested, under 10 active. S. cerevisiae Mot1-301 galactose growth, ATP luminescence, 24 h; -100 = growth of slx-deleted rescue strain;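 active = Signal drops as the depositor expects, and the fitted half-maximal dose is no more than ten times the top valid tested dose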;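 note: more negative values mean stronger growth rescue toward the control strain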
# * = called active by the depositor; x = no result shown; + = active, no number; ! = not confirmed by another sample; [ ] = another dose, or the depositor's remark. Only some compounds are listed: those with a hit (about 4.8% of all), similar ones and a draw of the others.
SMILES,WT yeast gro inh,Beta cell apopt,T cruzi repl,SUMO Mot1 rescue,Efflux pump mplx,CSC inhib,Yeast Mot1 SUMO
CN(CC(=O)Nc1ccccc1Br)C(=O)CN1CCN(Cc2cccc(Cl)c2)CC1,x,x,x,x,0,x,x
Cc1cc(C)c(NC(=O)Cn2c([N+](=O)[O-])cnc2C)c(C)c1,x,-7,-12,+,0,1,0
COC(=O)c1cccc(NC(=O)CN(c2ccc3c(c2)OCO3)S(C)(=O)=O)c1C,-6,-3,3,+,0,x,1
CN1CCCc2cc(C=O)ccc21,-12,-8,0,-8,0,13,x
Clc1ccc(N=c2ssnc2Cl)nc1,69*,-12,58*,655*,0,27,0
CCC(Cc1ccccc1)NC(=O)C1CCN(c2nn3c(=O)cc(C)nc3s2)CC1 (stereo not given),x,2,7,408*,0,-7,0
CCSc1cc(N2CCCC2)nc(-c2cccc(C)c2)n1,37,9,13,-9,0,29,x
CN(Cc1ccccc1)C(=O)c1cn(C)c2ccc(S(=O)(=O)N3CCCC3)cc2c1=O,x,0,3,-10,1,4,x
COc1cccc(-c2nnc(SCC(=O)OC(C)C)n2Cc2ccco2)c1,-12,-2,6,9,0,-7,x
CCC(C(=O)NCCc1ccc(S(N)(=O)=O)cc1)c1ccccc1 (stereo not given),x,-6,-8,1,0,-7,x
CC(NC(=O)C12CC3CC(CC(O)(C3)C1)C2)c1ccccc1 (stereo not given),x,-4,-2,409*,0,-7,-1
Cc1cc(S(=O)(=O)NC2CC(C)(C)NC(C)(C)C2)c(Cl)cc1Cl,x,7,-7,11,0,35,x
CCOc1ccc(/C=N/NC(=O)c2c(-c3ccccc3)noc2C)cc1,-9,-5,-5,-5,0,-10,x
Cc1ccc(C2C(C#N)=C(N)Oc3cc(N)ccc32)cc1 (stereo not given),x,2,2,-8,0,27,x
O=C(c1cc(N2C(=O)C3C4CCC(C4)C3C2=O)ccc1Cl)N1CCN(c2ccccc2)CC1 (stereo not given),-8,8,-13,+,-2,-13,1
COc1ccc(N2C(=O)CSC2c2ccc([N+](=O)[O-])cc2)cc1 (stereo not given),x,-5,-4,580*,0,-12,1
O=C(COC(=O)c1c(F)cccc1F)c1ccc[nH]1,x,-7,-18,596*,0,-11,0
COc1cccc(CN(C)C(=O)C2CCC(=O)N(Cc3cccc(F)c3)C2)c1 (stereo not given),x,-1,1,722*,0,-7,-1
COc1cc(O)oc1C=Nc1ccc(C(=O)O)cc1,26,0,-1,577*,0,13,-2
CCOCCCNS(=O)(=O)c1ccc(NC(=O)Cc2c(F)cccc2Cl)cc1,6,-2,-11,0,0,0,x
CSc1ccccc1NC(=O)CN(C)CC(=O)NCC(=O)Nc1ccc(F)cc1,x,-5,-3,177,0,-2,x
Cc1ccccc1C(=O)/C=C1\NC(=O)CS1,-1,x,1,368*,0,-10,-1[21 µM]
O=C(CSc1nc(Nc2ccccc2)nc(N2CCOCC2)n1)Nc1cccc([N+](=O)[O-])c1,x,17,46,-3,0,-8,x
Cc1c(C(=O)N2CCN(S(C)(=O)=O)CC2)oc2ccccc12,1,-3,-20,-26,0,-21,x
Cc1ccc2oc(=O)n(CC(=O)OCCC(C)C)c2c1,x,-3,-17,-12,0,-5,x
SMILES,WT yeast gro inh,Beta cell apopt,T cruzi repl,SUMO Mot1 rescue,Efflux pump mplx,CSC inhib,Yeast Mot1 SUMO
O=C(NC(c1ccccc1)c1c(O)ccc2ccccc12)c1ccccc1Cl (stereo not given),41,-4,-7,-2,0,19,x
CC(NC(=O)C1CCCN(S(=O)(=O)N2CCOCC2)C1)c1ccccc1 (stereo not given),x,-2,-12,368*,0,-7,0
Cc1oc(-c2ccc(Cl)cc2)cc1C(=O)/C(C#N)=C/Nc1ccccc1,x,-3,7,-7,0,5,x
COc1ccc(OC)c(N(CC(=O)N2CCCC2)S(=O)(=O)c2ccccc2)c1,x,-4,-10,469*,1,-5,1
COc1ccc(C(=O)OCC(=O)c2ccccc2)cc1S(=O)(=O)N1CCOCC1,5,-8,-7,+,0,-10,0
COC(=O)CN(C(=S)Nc1ccc(F)cc1)C1CC(=O)N(c2ccccc2)C1=O (stereo not given),7,x,3,653*,0,-8,0
CC(C)C[C@@H](CO)N1CCN(Cc2cccnc2)CCC1=O,x,-8,0,621*,0,2,0
NC(N)=N/N=C/c1ccc(OCc2ccccc2)c(OCc2ccccc2)c1,x,9,0,6,0,2,x
COc1ccc2nc(NC(=O)c3cccc(S(=O)(=O)N4CCOCC4)c3)sc2c1,28,4,-2,102,0,7,x
CC1Cc2ccccc2N1C(=O)Cn1c(=O)cc(O)c2ccccc21 (stereo not given),97*,-6,-2,636*,0,4,0
O=C1CN(C(=O)COC(=O)c2cccc(S(=O)(=O)NCc3ccccc3)c2)c2ccccc2N1,x,-10,-6,554*,0,-4,1
O=c1ccc(N=Nc2ccccc2)ccc1O,x,18,-11,12,0,47,x
COc1cc(C(=O)Nc2sc3c(c2C(=O)O)CCC(C)C3)cc(OC)c1OC (stereo not given),x,-2,-8,438*,0,23,0
COc1ccc(CNS(=O)(=O)c2ccc3c(c2)CCN3C(=O)C2CCC2)cc1,x,-5,-3,412*,0,-5,0
CCN(CC)C(=O)Cn1cc(S(=O)(=O)CC(=O)NCCc2ccc(OC)c(OC)c2)c2ccccc21,-9,-6,-2,384*,0,0,-1
COCCNCc1ccccc1,-2,1,-20,647*,0,-3,0
O=C(NCCCn1ccnc1)Nc1cccc2ccccc12,-11,0,x,762*,0,x,0
COc1ccc(Nc2ccc(S(=O)(=O)N3CCCCC3)cc2[N+](=O)[O-])cc1,10,17,6,-1,0,x,x
COc1ccc(C(=O)NCc2ccc(-n3cccc3)cc2)cc1OC,10,-9,22,4,0,x,x
CCc1cc(C(=O)Cc2ccc(F)cc2)c(O)cc1O,32,-3,-16,4,-5,41,x
CC(Oc1ccc([N+](=O)[O-])cc1)C(=O)NCCCN1CCOCC1 (stereo not given),x,1,-7,505*,0,8,0
Cc1cc(C)c(S(=O)(=O)NCC(c2cccnc2)N2CCN(Cc3ccccc3)CC2)c(C)c1 (stereo not given),x,-2,48,524*,0,7,0
CCCCn1c(SCC(=O)Nc2cc(C)on2)nnc1-c1ccco1,-7,5,-5,527*,0,-8,0
Cc1csc(CNc2ncnc3ccc(-c4ccccc4Cl)cc23)c1,x,1,x,+,0,x,-1
